A short description of series [1]: folding enthalpy; higher = less favourable; fluorescence melt of hairpins on a sequencing array, two-state fit. To be noted: sodium 0.088 M. Summed up:
(§1)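 Cy3 fluorescence of library hairpins on a sequenced MiSeq flow cell, with annealed Cy3 and quencher oligos, was imaged in 50 mM Na-HEPES pH 8.0, 25 mM NaCl in 2.5 °C steps up to 60 °C. Signals were normalised to pre-quench Cy3 and to control variants. Melting temperature and folding enthalpy came from bootstrapped two-state fits, inverse-variance combined over four replicates. Fitted temperatures were raised by 9.35 °C to match UV melts.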

A short description of series [2]: melting temperature; fluorescence melt of hairpins on a sequencing array, two-state fit, raised by 9.35 °C to match UV melts. To be noted: sodium 0.088 M. Summed up: as §1

Consider GCAAGAGGAAACCCTTGC (((((.(....).))))), for which the folding enthalpy in series [1] was -25.9 kcal/mol. Besides, the Tm in series [2] stood at 45.3 °C.

On to GCAAGAGGAAACTCTTAC (.(((((....))))).), for which the folding enthalpy in series [1] was -14.6 kcal/mol. Also, the Tm in series [2] amounted to 28 °C.

Turning to GCAAGCCGAAAGGCCTGC (((.(((....))).))), the folding enthalpy in series [1] was -23.3 kcal/mol. Also, in series [2], the Tm is 54 °C.

Turning to GCAAGCCGAAAGGCGTGC (((.(((....))).))), in series [1], the folding enthalpy was -18.9 kcal/mol. Also, the Tm in series [2] came to 68.7 °C.

For the sequence GCAAGCCGAAAGGCTGC (((.(((....)))))), in series [1], the folding enthalpy was -18.8 kcal/mol. In addition, in series [2], the Tm was 68.5 °C.

On to GCAAGCGAAAGCTAATGC ((((((....)))..))), for which the folding enthalpy in series [1] was -15.5 kcal/mol. Also, the Tm in series [2] was 39.4 °C.

On to GCAAGCGAAAGCTACTGC ((((((....)))..))), for which the folding enthalpy in series [1] was -13.2 kcal/mol. In addition, the Tm in series [2] came out at 37.3 °C.

GCAAGCGAAAGCTATGC ((((((....))).))): the folding enthalpy in series [1] was -23 kcal/mol. For the same sequence, the Tm in series [2] was 51.2 °C.

Turning to GCAAGCGAAAGCTCCTGC ((((((....)))..))), the folding enthalpy in series [1] is -10.1 kcal/mol. Further, the Tm in series [2] is 30.9 °C.

As to GCAAGCGAAAGCTCGTGC ((((((....)))..))), the folding enthalpy in series [1] is -15.1 kcal/mol. For the same sequence, the Tm in series [2] was 37.4 °C.

On to GCAAGCGAAAGCTGTGC ((((((....))).))), for which the folding enthalpy in series [1] is -15.8 kcal/mol. In addition, the Tm in series [2] amounted to 55.9 °C.

As for GCAAGCGCGAAAGCGTGC (((..(((....)))))), the folding enthalpy in series [1] was -12.5 kcal/mol. Moreover, in series [2], the Tm worked out at 47.5 °C.

As for GCAAGGCGAAAGCATCGC ((.(.((....)).).)), the folding enthalpy in series [1] was -14.4 kcal/mol. Besides, the Tm in series [2] is 37.3 °C.

In the case of GCAAGGCGAAAGCCATGC (((.(((....))).))), in series [1], the folding enthalpy is -32.8 kcal/mol. For the same sequence, the Tm in series [2] is 57.9 °C.

Turning to GCAAGGCGAAAGCCCAGC ((..(((....)))..)), the folding enthalpy in series [1] was -13.1 kcal/mol. In series [2], the Tm stood at 45.9 °C.

On to GCAAGGCGAAAGCCCCGC ((..(((....)))..)), for which, in series [1], the folding enthalpy was -10.7 kcal/mol. In series [2], the Tm turned out to be 37 °C.

Take GCAAGGCGAAAGCCCGGC ((..(((....)))..)): the folding enthalpy in series [1] was -17.4 kcal/mol. The Tm in series [2] came to 45.9 °C.

For the sequence GCAAGGCGAAAGCCGAGC ((..(((....)))..)), in series [1], the folding enthalpy is -29.1 kcal/mol. Moreover, in series [2], the Tm was 65 °C.

For the sequence GCAAGGCGAAAGCCGTGC (((.(((....))).))), the folding enthalpy in series [1] is -22.8 kcal/mol. The Tm in series [2] was 68 °C.

On to GCAAGGCGAAAGCTTCGC ((.(.((....)).).)), for which the folding enthalpy in series [1] was -12.2 kcal/mol. For the same sequence, the Tm in series [2] worked out at 40.9 °C.

For GCAAGGGAAACCTTGC ((((((....)))))), the folding enthalpy in series [1] is -37.9 kcal/mol. Also, the Tm in series [2] was 60.1 °C.

For GCAAGGGGAAACCCCTAC (.(.(((....))).).), the folding enthalpy in series [1] is -12 kcal/mol. For the same sequence, the Tm in series [2] amounted to 28.7 °C.

In the case of GCAAGTCGAAAGACCTGC (((.(((....))).))), the folding enthalpy in series [1] is -29.6 kcal/mol. In addition, the Tm in series [2] was 47.9 °C.

Turning to GCAATCGAAAGATAATGC ((((((....)))..))), the folding enthalpy in series [1] is -16.3 kcal/mol. For the same sequence, the Tm in series [2] turned out to be 27.8 °C.

Take GCAATCGAAAGATAGTGC ((((((....)))..))): the folding enthalpy in series [1] was -22.9 kcal/mol. The Tm in series [2] amounted to 32 °C.

On to GCAATCGAAAGATCGTGC ((((((....)))..))), for which the folding enthalpy in series [1] is -16.1 kcal/mol. Moreover, in series [2], the Tm was 28 °C.

For the sequence GCAATCGGAAACGATTAC (.(((((....))))).), in series [1], the folding enthalpy is -16.1 kcal/mol. Besides, the Tm in series [2] stood at 38 °C.

For the sequence GCAATGCGAAAGCAGGGC ((..(((....)))..)), in series [1], the folding enthalpy was -25.4 kcal/mol. Further, in series [2], the Tm worked out at 60.9 °C.

For the sequence GCAATGCGAAAGCAGTGC (((.(((....))).))), the folding enthalpy in series [1] was -33.6 kcal/mol. Further, the Tm in series [2] stood at 65.6 °C.

GCAATGCGAAAGCCGTGC (((..((....))..))): the folding enthalpy in series [1] was -20.4 kcal/mol. Besides, the Tm in series [2] was determined as 35.4 °C.

For GCAATGCGAAAGCCTTGC ((((.((....)).)))), the folding enthalpy in series [1] is -27.6 kcal/mol. Further, in series [2], the Tm is 53.9 °C.

With GCAATGCGAAAGCTCTGC (((..((....))..))), in series [1], the folding enthalpy is -16.1 kcal/mol. Further, the Tm in series [2] worked out at 37.2 °C.

Regarding GCAATGCGAAAGCTTAGC ((.(.((....)).).)), the folding enthalpy in series [1] was -15.9 kcal/mol. Besides, in series [2], the Tm worked out at 36.4 °C.

On to GCAATGGAAACATTGC ((((((....)))))), for which the folding enthalpy in series [1] is -42.1 kcal/mol. Moreover, in series [2], the Tm stood at 58.1 °C.

As to GCAATGGGAAACCACTGC (((.(((....))).))), the folding enthalpy in series [1] was -28.6 kcal/mol. Besides, the Tm in series [2] was found to be 39.1 °C.

As to GCAATTCGAAAGAACTGC (((.(((....))).))), in series [1], the folding enthalpy was -31.4 kcal/mol. For the same sequence, the Tm in series [2] was 43.4 °C.

Turning to GCACAACGAAAGTTTGC (((.(((....)))))), the folding enthalpy in series [1] was -25.6 kcal/mol. In addition, the Tm in series [2] turned out to be 44.5 °C.
